According to ChEMBL document CHEMBL1137992, “Long hydrocarbon chain keto diols and diacids that favorably alter lipid disorders in vivo” (J Med Chem, 2004):

system: not listed separately; assay: Concentration required for inhibition of lipid synthesis in primary cultures of rat hepatocytes; value ranges from 100-300 uM; type: functional, cell-based; settings: Hepatocyte
Method in brief: (§1)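 Primary hepatocytes from male Sprague-Dawley rats (Seglen isolation), plated at 1.5×10^5 cells/cm² on collagen in serum-containing DMEM, switched to serum-free medium after 4 h, grown overnight to monolayers. Cells incubated 4 h with 0.25 μCi [1-14C]acetate/well (1 Ci/mol final) plus 0, 1, 3, 10, 30, 100 or 300 μM compound. Lipids extracted into scintillant and counted; IC50 taken from lipid synthesis rates.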

**Q.** With CC(CO)(CCCCC(=O)CCCCC(C)(CO)c1ccccc1)c1ccccc1 (stereo not given) as the compound, how does the IC50 read?
**A.** < 300 µM

system: Rattus norvegicus; assay: Percentage change of triglycerides in obese female Zucker rats after 1 week of pre-treatment at a dose of 30 mg/kg/day; type: functional; settings: not given
Method in brief: (§2)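 Female Zucker fatty rats [Crl:(Zuc)-faBR], 10–12 weeks old (400–500 g), acclimated 7 days and fed rodent chow. Dosed once daily by oral gavage in 20% EtOH/80% PEG-200 (v/v), at 0.25% of body weight, for 2 weeks. Blood taken after a 6-h fast: orbital plexus before dosing and at day 7, cardiac puncture at day 14. Serum lipoprotein cholesterol measured by Superose 6 gel filtration with on-line cholesterol detection. Values are % change from pretreatment, mean ± SEM.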

**Q.** For CC(CO)(CCCCC(=O)CCCCC(C)(CO)c1ccccc1)c1ccccc1 (stereo not given), which Change is on record?
**A.** -25%

system: Rattus norvegicus; assay: Percentage change of triglycerides in obese female Zucker rats after 1 week of pre-treatment at a dose of 59 mg/kg/day; type: functional; settings: not given; method in brief: as §2

**Q.** For CC(C)(Cc1cccc(C(=O)c2cccc(CC(C)(C)C(=O)O)c2)c1)C(=O)O, which Change is on record?
**A.** -24%

system: Rattus norvegicus; assay: Percentage change of triglycerides in obese female Zucker rats after 1 week of pre-treatment at a dose of 100 mg/kg/day; type: functional; settings: not given; method in brief: as §2

**Q.** Which Change does the source give for CC(C)Cc1ccc(C(C)(CO)CCCCC(=O)CCCCC(C)(CO)c2ccc(CC(C)C)cc2)cc1 (stereo not given) here?
**A.** -10%

**Q.** Which Change does the source give for CC(CCCC(=O)CCCC(C)(C(=O)O)c1ccccc1)(C(=O)O)c1ccccc1 (stereo not given) here?
**A.** 10%

**Q.** With CC(C)OC(=O)C(C)(C)Oc1ccc(C(=O)c2ccc(Cl)cc2)cc1 [FENOFIBRATE] as the compound, how does the Change read?
**A.** 6%

**Q.** Which Change does the source give for CC(CCCCC(=O)CCCCC(C)(C(=O)O)c1ccccc1)(C(=O)O)c1ccccc1 (stereo not given) here?
**A.** -36%

system: Rattus norvegicus; assay: Percentage change of triglycerides in obese female Zucker rats after 2 weeks of pre-treatment at a dose of 30 mg/kg/day; type: functional; settings: not given; method in brief: as §2

**Q.** For CC(CO)(CCCCC(=O)CCCCC(C)(CO)c1ccccc1)c1ccccc1 (stereo not given), which Change is on record?
**A.** 21%

system: Rattus norvegicus; assay: Percentage change of triglycerides in obese female Zucker rats after 2 weeks of pre-treatment at a dose of 59 mg/kg/day; type: functional; settings: not given; method in brief: as §2

**Q.** Which Change does the source give for CC(C)(Cc1cccc(C(=O)c2cccc(CC(C)(C)C(=O)O)c2)c1)C(=O)O here?
**A.** 7%

system: Rattus norvegicus; assay: Percentage change of triglycerides in obese female Zucker rats after 2 weeks of pre-treatment at a dose of 100 mg/kg/day; type: functional; settings: not given; method in brief: as §2

**Q.** Which Change does the source give for CC(C)Cc1ccc(C(C)(CO)CCCCC(=O)CCCCC(C)(CO)c2ccc(CC(C)C)cc2)cc1 (stereo not given) here?
**A.** -15%

**Q.** With CC(CCCC(=O)CCCC(C)(C(=O)O)c1ccccc1)(C(=O)O)c1ccccc1 (stereo not given) as the compound, how does the Change read?
**A.** 27%

**Q.** With CC(C)OC(=O)C(C)(C)Oc1ccc(C(=O)c2ccc(Cl)cc2)cc1 [FENOFIBRATE] as the compound, how does the Change read?
**A.** -8%

**Q.** Which Change does the source give for CC(CCCCC(=O)CCCCC(C)(C(=O)O)c1ccccc1)(C(=O)O)c1ccccc1 (stereo not given) here?
**A.** -8%

system: Rattus norvegicus; assay: Percentage change of HDL cholesterol levels in obese female Zucker rats after 1 week of pre-treatment at a dose of 30 mg/kg/day; type: functional; settings: not given
Method in brief: (§3)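 Obese female Zucker fatty rats were gavaged once daily with 30 or 100 mg/kg/day in 20% EtOH/80% PEG-200 for 2 weeks. Sera were collected after a 6 h fast, before dosing, at 1 week (orbital plexus) and at 2 weeks (cardiac puncture). HDL-C was total cholesterol multiplied by HDL area fraction from gel-filtration lipoprotein profiles. Reported as % change from pretreatment ± SEM.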

**Q.** For CC(CO)(CCCCC(=O)CCCCC(C)(CO)c1ccccc1)c1ccccc1 (stereo not given), which Change is on record?
**A.** 0%

system: Rattus norvegicus; assay: Percentage change of HDL cholesterol levels in obese female Zucker rats after 1 week of pre-treatment at a dose of […]; type: functional; settings: not given

**Q.** With CC(C)(Cc1cccc(C(=O)c2cccc(CC(C)(C)C(=O)O)c2)c1)C(=O)O as the compound, how does the Change read?
**A.** 2%

system: Rattus norvegicus; assay: Percentage change of HDL cholesterol levels in obese female Zucker rats after 1 week of pre-treatment at a dose of 100 mg/kg/day; type: functional; settings: not given; method in brief: as §3

**Q.** Which Change does the source give for CC(C)Cc1ccc(C(C)(CO)CCCCC(=O)CCCCC(C)(CO)c2ccc(CC(C)C)cc2)cc1 (stereo not given) here?
**A.** -5%

**Q.** With CC(CCCC(=O)CCCC(C)(C(=O)O)c1ccccc1)(C(=O)O)c1ccccc1 (stereo not given) as the compound, how does the Change read?
**A.** -4%

**Q.** For CC(C)OC(=O)C(C)(C)Oc1ccc(C(=O)c2ccc(Cl)cc2)cc1 [FENOFIBRATE], which Change is on record?
**A.** -41%

**Q.** With CC(CCCCC(=O)CCCCC(C)(C(=O)O)c1ccccc1)(C(=O)O)c1ccccc1 (stereo not given) as the compound, how does the Change read?
**A.** 43%

system: Rattus norvegicus; assay: Percentage change of HDL cholesterol levels in obese female Zucker rats after 2 weeks of pre-treatment at a dose of 30 mg/kg/day; type: functional; settings: not given; method in brief: as §3

**Q.** With CC(CO)(CCCCC(=O)CCCCC(C)(CO)c1ccccc1)c1ccccc1 (stereo not given) as the compound, how does the Change read?
**A.** -27%

system: Rattus norvegicus; assay: Percentage change of HDL cholesterol levels in obese female Zucker rats after 2 weeks of pre-treatment at a dose of 59 mg/kg/day; type: functional; settings: not given

**Q.** With CC(C)(Cc1cccc(C(=O)c2cccc(CC(C)(C)C(=O)O)c2)c1)C(=O)O as the compound, how does the Change read?
**A.** 7%

system: Rattus norvegicus; assay: Percentage change of HDL cholesterol levels in obese female Zucker rats after 2 weeks of pre-treatment at a dose of 100 mg/kg/day; type: functional; settings: not given; method in brief: as §3

**Q.** With CC(C)Cc1ccc(C(C)(CO)CCCCC(=O)CCCCC(C)(CO)c2ccc(CC(C)C)cc2)cc1 (stereo not given) as the compound, how does the Change read?
**A.** 6%

**Q.** For CC(CCCC(=O)CCCC(C)(C(=O)O)c1ccccc1)(C(=O)O)c1ccccc1 (stereo not given), which Change is on record?
**A.** 12%

**Q.** With CC(C)OC(=O)C(C)(C)Oc1ccc(C(=O)c2ccc(Cl)cc2)cc1 [FENOFIBRATE] as the compound, how does the Change read?
**A.** -14%

**Q.** For CC(CCCCC(=O)CCCCC(C)(C(=O)O)c1ccccc1)(C(=O)O)c1ccccc1 (stereo not given), which Change is on record?
**A.** 45%

system: Rattus norvegicus; assay: Percentage change of non-HDL cholesterol levels in obese female Zucker rats after 1 week of pre-treatment at a dose of 30 mg/kg/day; type: functional; settings: not given; method in brief: as §2

**Q.** For CC(CO)(CCCCC(=O)CCCCC(C)(CO)c1ccccc1)c1ccccc1 (stereo not given), which Change is on record?
**A.** -30%

system: Rattus norvegicus; assay: Percentage change of non-HDL cholesterol levels in obese female Zucker rats after 1 week of pre-treatment at a dose of 59 mg/kg/day; type: functional; settings: not given; method in brief: as §2

**Q.** With CC(C)(Cc1cccc(C(=O)c2cccc(CC(C)(C)C(=O)O)c2)c1)C(=O)O as the compound, how does the Change read?
**A.** -43%

system: Rattus norvegicus; assay: Percentage change of non-HDL cholesterol levels in obese female Zucker rats after 1 week of pre-treatment at a dose of 100 mg/kg/day; type: functional; settings: not given; method in brief: as §2

**Q.** For CC(C)Cc1ccc(C(C)(CO)CCCCC(=O)CCCCC(C)(CO)c2ccc(CC(C)C)cc2)cc1 (stereo not given), which Change is on record?
**A.** 27%

**Q.** With CC(CCCC(=O)CCCC(C)(C(=O)O)c1ccccc1)(C(=O)O)c1ccccc1 (stereo not given) as the compound, how does the Change read?
**A.** 36%

**Q.** Which Change does the source give for CC(C)OC(=O)C(C)(C)Oc1ccc(C(=O)c2ccc(Cl)cc2)cc1 [FENOFIBRATE] here?
**A.** 19.8%

**Q.** For CC(CCCCC(=O)CCCCC(C)(C(=O)O)c1ccccc1)(C(=O)O)c1ccccc1 (stereo not given), which Change is on record?
**A.** 36%

system: Rattus norvegicus; assay: Percentage change of non-HDL cholesterol levels in obese female Zucker rats after 2 weeks of pre-treatment at a dose of 30 mg/kg/day; type: functional; settings: not given; method in brief: as §2

**Q.** Which Change does the source give for CC(CO)(CCCCC(=O)CCCCC(C)(CO)c1ccccc1)c1ccccc1 (stereo not given) here?
**A.** 31%

system: Rattus norvegicus; assay: Percentage change of non-HDL cholesterol levels in obese female Zucker rats after 2 weeks of pre-treatment at a dose of 59 mg/kg/day; type: functional; settings: not given; method in brief: as §2

**Q.** For CC(C)(Cc1cccc(C(=O)c2cccc(CC(C)(C)C(=O)O)c2)c1)C(=O)O, which Change is on record?
**A.** 34%

system: Rattus norvegicus; assay: Percentage change of non-HDL cholesterol levels in obese female Zucker rats after 2 weeks of pre-treatment at a dose of 100 mg/kg/day; type: functional; settings: not given; method in brief: as §2

**Q.** Which Change does the source give for CC(C)Cc1ccc(C(C)(CO)CCCCC(=O)CCCCC(C)(CO)c2ccc(CC(C)C)cc2)cc1 (stereo not given) here?
**A.** 34%

**Q.** For CC(CCCC(=O)CCCC(C)(C(=O)O)c1ccccc1)(C(=O)O)c1ccccc1 (stereo not given), which Change is on record?
**A.** 65%

**Q.** With CC(C)OC(=O)C(C)(C)Oc1ccc(C(=O)c2ccc(Cl)cc2)cc1 [FENOFIBRATE] as the compound, how does the Change read?
**A.** 11.6%

**Q.** For CC(CCCCC(=O)CCCCC(C)(C(=O)O)c1ccccc1)(C(=O)O)c1ccccc1 (stereo not given), which Change is on record?
**A.** 79%

system: not listed separately; assay: Concentration required for inhibition of lipid synthesis in primary cultures of rat hepatocytes at 300 uM; not active; type: functional; settings: Hepatocyte; method in brief: as §1

**Q.** For CC(C)Cc1ccc(C(C)(CO)CCCCC(=O)CCCCC(C)(CO)c2ccc(CC(C)C)cc2)cc1 (stereo not given), which inhibition at 300 µM is on record?
**A.** < 50%

**Q.** Which inhibition at 300 µM does the source give for CC(CCCC(=O)CCCC(C)(C(=O)O)c1ccccc1)(C(=O)O)c1ccccc1 (stereo not given) here?
**A.** < 50%

**Q.** For CC(CCCCC(=O)CCCCC(C)(C(=O)O)c1ccccc1)(C(=O)O)c1ccccc1 (stereo not given), which inhibition at 300 µM is on record?
**A.** < 50%
